RAD54 inh – inhibitors of human RAD54 branch migration. Q92698. RAD54 Holliday junction branch migration, FAM/BHQ fluorescence. inhibition, % at 10.4 µM. 360,000 compounds, 0.14% hits;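 active means mean normalized replicate activity at least 40 and at least half of replicates scoring 40 or more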;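 further: 0% = median of neutral control wells and 100% = median of positive control wells; inhibitors cause a drop in the FAM fluorescence signal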
PAX8 inh HTS – inhibitors of PAX8 transcriptional activity in RMG-I cells. RMG-I TPO-luciferase reporter, SteadyGlo, 24 h. inhibition, % at 12.6 µM. 360,000 compounds, 1.2% hits;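 active means mean replicate inhibition at least 60% with every replicate also reaching 60%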;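 further: luciferase light reporting Pax8 driven TPO promoter activity; plate controls were median of neutral control wells for no effect and mitoxantrone controls for full effect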
RAD52 inh – RAD52 (human) annealing inhibition | inhibition, % at 18.7 µM | AID 651710 | 360,000 compounds, 0.46% hits | recombinant RAD52 DNA annealing, FRET fluorescence | P43351;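 active means every replicate showing at least 50% inhibition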
Target sequence (P43351 whole entry, looked up): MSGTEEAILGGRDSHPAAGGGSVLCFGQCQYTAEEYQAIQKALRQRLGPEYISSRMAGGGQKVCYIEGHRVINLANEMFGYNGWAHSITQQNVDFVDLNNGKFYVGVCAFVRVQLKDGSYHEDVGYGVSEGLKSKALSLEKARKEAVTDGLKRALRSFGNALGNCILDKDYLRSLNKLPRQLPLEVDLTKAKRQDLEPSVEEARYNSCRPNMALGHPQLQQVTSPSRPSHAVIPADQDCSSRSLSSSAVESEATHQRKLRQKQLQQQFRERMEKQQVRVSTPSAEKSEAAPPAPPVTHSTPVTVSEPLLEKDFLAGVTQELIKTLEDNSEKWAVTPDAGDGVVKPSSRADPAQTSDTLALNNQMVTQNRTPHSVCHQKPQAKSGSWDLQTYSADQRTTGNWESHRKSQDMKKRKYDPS
FN deposition inh – fibronectin deposition inhibition; inhibition, % at 12.6 µM; AID 743247; 350,000 compounds, 0.086% hits; AH1F fibroblasts, Alexa488-fibronectin deposition fluorescence, overnight;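 active means mean inhibition across replicates of 30% or more, regardless of how many single replicates reach that level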;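 further: positive control wells lacked labelled fibronectin entirely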
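Material – AH1F fibroblast monolayer, labelled fibronectin deposition · Reagent – labelled fibronectin 24 nM · Timing – 1 h adhesion, overnight exposure · Measured by – fluorescence at 485 nm excitation, 525 nm emission · Read-out – inhibition of fibronectin deposition signal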
The depositor's hits bear a star; . = not tested or not shown. The list is not random: actives were taken first. Their share in the collection is about 1.3%.

SMILES | RAD54 inh | PAX8 inh HTS | RAD52 inh | FN deposition inh
CC(C)c1ccc(NC(=O)C2CCN(S(=O)(=O)c3ccc4c(c3)NC(=O)CO4)CC2)cc1 | -2 | 8 | -14 | 7
CCOC(=O)c1ccc(NC(=O)O[C@H]2[C@H](OC(=O)Nc3ccccc3)[C@@H](OC(=O)Nc3ccccc3)[C@@H](OC)O[C@@H]2CO)cc1 | -5 | 82* | -8 | .
Nn1c(SCc2cccc(Oc3ccccc3)c2)nnc1C(F)(F)F | 3 | 4 | -5 | -5
CCN(CC)CCN(C(=O)c1ccc([N+](=O)[O-])cc1)c1nc2c(OC)cccc2s1 | . | -4 | 8 | 3
CC1(C)CC(=O)C2=C(C1)OC(N)=C(C#N)C2c1ccsc1 (centres undefined) | 1 | . | . | .
CNC[C@H]1OCCCC[C@H](C)Oc2ccc(N)cc2C(=O)N([C@@H](C)CO)C[C@@H]1C | -7 | -8 | -142 | -7
O=C(C[C@@H]1C=C[C@H](NS(=O)(=O)c2ccccc2)[C@H](CO)O1)NCc1ccc(Cl)c(Cl)c1 | . | 16 | . | .
CCN(CC)c1ccc(C(=O)N/N=C/c2ccccc2OC(F)F)cc1 | . | 7 | -6 | 41*
C[C@@H]1CCCCO[C@@H](CN(C)C(=O)c2ccccc2)[C@H](C)CN([C@H](C)CO)C(=O)c2cc(NC(=O)Nc3ccc(C(F)(F)F)cc3)ccc2O1 | 0 | 102* | -16 | .
Cc1cc(C)c([C@@H]2C[C@H]3CN(C4CCCC4)C(=O)[C@]34CCCN24)c(-n2cccn2)c1 | 2 | -10 | -109 | 38*
C[C@@H]1CCCCO[C@@H](CN(C)C(=O)Cc2ccccc2)[C@H](C)CN([C@@H](C)CO)C(=O)c2cc(NC(=O)Nc3ccc(C(F)(F)F)cc3)ccc2O1 | -1 | 71* | -34 | .
CCOCCCNC(=O)c1ccc2c(c1)N=C(CC)c1cc(Br)ccc1S2 | 1 | 91* | -16 | -9
C[C@@H]1CN([C@@H](C)CO)C(=O)CCCn2nncc2CO[C@H]1CN(C)C(=O)Nc1ccc(-c2cccs2)cc1 | -2 | 84* | 4 | 11
Cc1ccc(CN2C(=O)CCC2C(=O)N2CCN(c3ccc(F)cc3)CC2)cc1 (centres undefined) | -16 | . | . | .
C[C@@H]1CN([C@H](C)CO)C(=O)c2cc(NC(=O)Nc3ccc(C(F)(F)F)cc3)ccc2O[C@@H](C)CCCCO[C@@H]1CN(C)S(=O)(=O)c1ccccc1 | 5 | -6 | 2 | 1
CCC(=O)N1CCCCN2[C@@H](CO)[C@@H](c3ccc(C#Cc4ccccc4)cc3)[C@@H]2C1 | 1 | -14 | -4 | .
CC(=O)N/C(=C/c1ccccc1)C(=O)NCCO | -2 | 7 | . | 11
Cc1ccnc2c1ccc1ccccc12 | 3 | 0 | -8 | 3
C[C@@H]1CN([C@H](C)CO)C(=O)c2cc(NS(=O)(=O)c3ccc(Cl)cc3)ccc2O[C@@H](C)CCCCO[C@@H]1CN(C)CC1CCCCC1 | 4 | 78* | . | .
O=C(NCCC1CCCCN1S(=O)(=O)c1ccc(Cl)cc1)C(=O)NCc1ccncc1 (centres undefined) | 2 | 97* | -7 | -2
CC1CCCN(c2ncnc3c2cnn3-c2ccccc2)C1 (centres undefined) | -6 | 25 | -4 | -3
N/C(=N\OC(=O)c1ccc([N+](=O)[O-])cc1Cl)c1ccccn1 | -6 | 68* | 2 | 6
C[C@@H]1CN([C@@H](C)CO)C(=O)Cc2cc(NS(=O)(=O)c3ccc(F)cc3)ccc2O[C@H]1CN(C)Cc1ccc(C(F)(F)F)cc1 | 8 | 90* | 21 | -11
COc1ccc(CNC(=O)C(CC(C)C)NC(=O)c2ccccc2C)cc1 (centres undefined) | 9 | 4 | -3 | -5
COc1ccc(NC(=O)CSc2ccc(NC(C)=O)cc2)cc1S(=O)(=O)N1CCOCC1 | -1 | -5 | -6 | 3
SMILES | RAD54 inh | PAX8 inh HTS | RAD52 inh | FN deposition inh
O=C(Nc1cccc(Cl)c1)c1ccc2c(c1)SC1=NS(=O)(=O)CCN12 | . | 75* | -5 | 1
C[C@H](CO)N1C[C@H](C)[C@@H](CN(C)Cc2ccc(Cl)c(Cl)c2)Oc2ccc(NS(=O)(=O)c3ccccc3)cc2CC1=O | -6 | 83* | 64* | -9
Cc1c(NC(=O)c2cccc(NC(=O)COc3ccccc3)c2)c(=O)n(-c2ccccc2)n1C | -4 | -1 | -15 | 12
O=S(=O)(N[C@@H]1CC[C@@H](CCn2cc(C3(O)CCCC3)nn2)O[C@H]1CO)c1ccccc1 | 1 | -2 | -20 | .
Fc1ccccc1N=C1NN=C(c2ccccc2)CS1 | 0 | 60 | -7 | -13
Cn1nnnc1Sc1ncnc2scc(-c3cc4ccccc4o3)c12 | -6 | 90* | 5 | 12
O=S(=O)(Cc1ccccc1)N1CCCCN2[C@@H](CO)[C@@H](c3ccc(C#Cc4ccccc4)cc3)[C@@H]2C1 | 8 | -13 | 33 | .
CN(C)CCCNC(=O)CC1C[C@H](C(=O)N2CCCCC2)[C@@]2(CCc3ccccc3)c3[nH]c4ccccc4c3CCN2C1=O (some centres undefined) | 6 | 3 | -14 | 6
CC(=O)n1cc(N(C(=O)CCl)c2ccc(C)cc2)c2ccccc21 | 3 | 104* | -9 | 12
O=C(COc1ccc2ccc(=O)oc2c1)Nc1ccc(N2CCCCC2)cc1 | 0 | -15 | 66* | -20
CCCN(C)C[C@H]1OCCCC[C@@H](C)Oc2ccc(NS(=O)(=O)c3ccccc3)cc2C(=O)N([C@@H](C)CO)C[C@H]1C | 3 | 28 | 54* | 0
C[C@H](O)[C@@H]1CN2CCc3c([nH]c4ccc(-c5ccc6c(c5)OCO6)cc34)[C@@H]2C[C@@H]1N(C)C(=O)NC1CCCCC1 | . | 90* | 27 | -2
CCC(C)(C)NC(=O)C(OC(=O)c1ccco1)c1ccccc1OC (centres undefined) | 2 | -14 | . | 31*
Cc1nc2c(O)cccc2cc1CO | 2 | 17 | -12 | 1
COc1ccc2oc(C)c(C(=O)c3ccc([N+](=O)[O-])cc3)c2c1 | . | 93* | -23 | 9
C[C@@H]1CN([C@@H](C)CO)C(=O)Cc2cc(NS(=O)(=O)c3ccc(Cl)cc3)ccc2O[C@@H]1CN(C)CC1CCCCC1 | -9 | 106* | 10 | .

Assay outcomes: PubChem, Broad Institute
